pEC50: −log10 of the molar value. The source made the active and inactive calls. The calls are words filed in the database; no cut-off is given here.
Tests used:
L1210 [1] = assay: Dose required to inhibit the cloning efficacy of L1210 cells to a factor of 0.37 after 24-h exposure to the compound; format: functional, Mus musculus
Summary of the method: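 Exponentially growing L1210 cells were exposed to a range of drug concentrations for 24 h, then assessed by cloning. The dose reducing cloning efficiency to a factor of 0.37 was determined.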

Mus musculus [2] = species: Mus musculus; assay: Optimal dose required against DBA2 mice inoculated with L1210 cells; format: functional
Summary of the method: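 DBA2 mice were inoculated with 10⁵ L1210 cells. The optimal dose (mg/kg) was the dose giving the greatest increase in life time of treated mice relative to controls.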

Mus musculus [3] = species: Mus musculus; assay: Increase in life span, expressed as treated by control was determined in DBA2 mice inoculated with L1210 cells; NS denotes not significant; format: functional, organism-based
Summary of the method: (§1)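 DBA2 mice were inoculated with 10⁵ L1210 cells and treated. Increase in life span was reported as mean survival of treated over control × 100. Significance was assessed by Student's test.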

L1210 [4] = assay: Dose required to inhibit growth of L1210 cells after 24-h exposure to the compound; format: functional; settings: Mus musculus, L1210, 24 h; read-out: ED50 (the source's name)
Summary of the method: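 Exponentially growing L1210 cells were exposed to a range of drug concentrations for 24 h. The dose giving 50% growth inhibition was determined.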

Calf thymus DNA = assay: Affinity constant for calf thymus DNA; format: nucleic-acid assay; settings: Bos taurus
Summary of the method: (§2)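 Fluorescence competition assay with ethidium dimer at 25 °C in 0.1 M Tris-HCl, 0.1 M NaCl buffer, pH 7.4. Calf thymus DNA (1.6 × 10⁻⁶ M base pairs) was equilibrated with ethidium dimer for 24 h, then measured with varied drug concentrations. Excitation was 540 nm and emission 610 nm. Bound dye per base pair was derived by the Gaugain method. Ka was fitted from computed versus experimental displacement curves.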

Mus musculus [5] = species: Mus musculus; assay: Maximal tolerated dose against DBA2 mice inoculated with L1210 cells was determined; format: functional
Mus musculus [6] = species: Mus musculus; assay: Increase in life span, expressed as treated by control was determined in DBA2 mice inoculated with L1210 cells; format: functional
Summary of the method: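 DBA2 mice inoculated with 10⁵ L1210 leukemia cells and treated with compound. Read-out was increase in life span as T/C × 100, the mean % survival of treated over control animals. Significance was tested by Student's test. Optimal dose in mg/kg was the dose that most extended the life time of treated mice.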

Nucleic Acid = assay: Affinity constant against calf thymus DNA; NM denotes not measurable due to weak solubility; format: nucleic-acid assay; settings: Bos taurus; summary of the method: as §2
Mus musculus [7] = species: Mus musculus; assay: Increase in life span, expressed as treated by control was determined in DBA2 mice inoculated with L1210 cells; NM denotes not measurable due to weak solubility; format: functional, organism-based; summary of the method: as §1

Row | Compound | ED37 (L1210 [1]) [µM] | OD (Mus musculus [2]) [mg/kg] | T/C (Mus musculus [3]) | pEC50 (L1210 [4]) | Ka (Calf thymus DNA) [M⁻¹] | MTD (Mus musculus [5]) [mg/kg] | T/C (Mus musculus [6]) [%] | Ka (Nucleic Acid) | T/C (Mus musculus [7])
1 | COc1ccc2c(c1)c1c3c(ccc1n2C)CCN(CCN1CCC(C2CCN(CCN4CCc5ccc6c(c5C4)c4cc(OC)ccc4n6C)CC2)CC1)C3.CS(=O)(=O)O.CS(=O)(=O)O | 0.6 | 10 | inactive | 6.18 | 4e+07 | 10 |  |  | 
2 | COc1ccc2[nH]c3c(CNC(=O)[C@]4(O)O[C@H](CO)[C@H](O)[C@H]4O)cc4cc[n+](CCN5CCC(C6CCN(CC[n+]7ccc8cc(CNC(=O)[C@]9(O)O[C@H](CO)[C@H](O)[C@H]9O)c9[nH]c%10ccc(OC)cc%10c9c8c7)CC6)CC5)cc4c3c2c1 |  |  |  | 5.67 | 3e+06 |  |  |  | 
3 | COc1ccc2[nH]c3c(CN)cc4cc[n+](CCN5CCC(C6CCN(CC[n+]7ccc8cc(CN)c9[nH]c%10ccc(OC)cc%10c9c8c7)CC6)CC5)cc4c3c2c1.CS(=O)(=O)O.CS(=O)(=O)O.CS(=O)(=O)[O-].CS(=O)(=O)[O-] | 0.066 | 10 | inactive | 7.24 | 2e+07 | 20 |  |  | 
4 | COc1ccc2c(c1)c1c3cnccc3ccc1n2CCN1CCC(C2CCN(CCn3c4ccc(OC)cc4c4c5cnccc5ccc43)CC2)CC1.CS(=O)(=O)O.CS(=O)(=O)O |  | 10 | inactive | 6.22 | 1e+07 | 10 |  |  | 
5 | COc1ccc2[nH]c3ccc4cc[n+](CCN5CCC(C6CCN(CC[n+]7ccc8ccc9[nH]c%10ccc(OC)cc%10c9c8c7)CC6)CC5)cc4c3c2c1.[Cl-].[Cl-] [DITERCALINIUM CHLORIDE] | 0.024 | 10 |  | 6.72 |  | 10 | 182 |  | 
6 | COc1ccc2[nH]c3c(CNC(=O)[C@@H](N)CCC(=O)O)cc4cc[n+](CCN5CCC(C6CCN(CC[n+]7ccc8cc(CNC(=O)[C@@H](N)CCC(=O)O)c9[nH]c%10ccc(OC)cc%10c9c8c7)CC6)CC5)cc4c3c2c1.CS(=O)(=O)O.CS(=O)(=O)O.CS(=O)(=O)[O-].CS(=O)(=O)[O-] | >0.58 |  |  | 6.34 |  |  |  | Not measurable | Not measurable
7 | COc1ccc2[nH]c3c(C)cc4cc[n+](CCN5CCC(C6CCN(CC[n+]7ccc8cc(C)c9[nH]c%10ccc(OC)cc%10c9c8c7)CC6)CC5)cc4c3c2c1.CS(=O)(=O)O.CS(=O)(=O)O.CS(=O)(=O)[O-].CS(=O)(=O)[O-] | 0.1 | 7 |  | 6.43 | 5e+08 | 11 | 172 |  | 
8 | COc1ccc2[nH]c3c(C(=O)NCCN4CCC(C5CCN(CCNC(=O)c6cc7ccncc7c7c6[nH]c6ccc(OC)cc67)CC5)CC4)cc4ccncc4c3c2c1 | 30 | 10 | inactive | 4.96 | 2e+08 | 10 |  |  | 
9 | COc1ccc2c(c1)c1c3c[n+](C)ccc3ccc1n2CCN1CCC(C2CCN(CCn3c4ccc(OC)cc4c4c5c[n+](C)ccc5ccc43)CC2)CC1.CS(=O)(=O)O.CS(=O)(=O)O.CS(=O)(=O)[O-].CS(=O)(=O)[O-] |  | 5 |  | 6.05 | > 1e+09 | 5 | 134 |  | 
10 | COc1ccc2[nH]c3c(C(=O)O)cc4cc[n+](CCN5CCC(C6CCN(CC[n+]7ccc8cc(C(=O)O)c9[nH]c%10ccc(OC)cc%10c9c8c7)CC6)CC5)cc4c3c2c1.CS(=O)(=O)O.CS(=O)(=O)O.CS(=O)(=O)[O-].CS(=O)(=O)[O-] | >0.8 |  |  | < 6.10 | 250000 |  |  |  | Not measurable
11 | COc1ccc2[nH]c3ccc4cc[n+](CCN5CCC(C6CCN(CC[n+]7ccc8ccc9[nH]c%10ccc(OC)cc%10c9c8c7)CC6)CC5)cc4c3c2c1.CS(=O)(=O)O.CS(=O)(=O)O.CS(=O)(=O)[O-].CS(=O)(=O)[O-] | 0.02 | 10 |  |  |  | 10 | 182 |  | 
12 | COc1ccc2[nH]c3ccc4cc[n+](CCN5CCC(C6CCN(CC[n+]7ccc8ccc9[nH]c%10ccc(OC)cc%10c9c8c7)CC6)CC5)cc4c3c2c1 |  |  |  |  | 1e+07 |  |  |  | 

Reference: ChEMBL document CHEMBL1126026, “Synthesis and biological activity of new dimers in the 7H-pyrido[4,3-c] carbazole antitumor series” (1992)
